What was measured:
[1] = Half life in pooled human liver microsomes assessed as parent compound remaining at 2.5 uM measured up to 45 mins in presence of NADPH by LC-MS analysis; assay type: ADME, Microsome
Method in brief: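 Compound at 2.5 μM (added from 100 μM stock in 50/50 acetonitrile/water) with 1 mg/mL pooled human liver microsomes and 250 μM NADPH in 0.1 M potassium phosphate pH 7.4 at 37 °C after 5-min preincubation. Sampled at 5, 10, 15, 30, 45 min into ice-cold acetonitrile with atropine internal standard; parent quantified by LC-MS (ESI+, [M+H]+); no-NADPH controls; half-time derived.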

[2] = Effect on body temperature in Swiss Albino mouse assessed as rectal body temperature at 10 mg/kg, ip measured after 120 mins by thermometer (reference value: 0.15 to 1.11 degreeC); assay type: organism-based; conditions: in vivo, 2 h
[3] = Effect on body temperature in Swiss Albino mouse assessed as rectal body temperature at 20 mg/kg, ip measured after 60 mins by thermometer (reference value: 0.33 to 0.61 degreeC); assay type: ADME, organism-based; conditions: in vivo, 1 h
[4] = target: 5-hydroxytryptamine receptor 2A (Rattus norvegicus, UniProt P14842); assay: Displacement of [3H]-ketanserin from rat cerebral cortex 5HT2A receptor measured after 20 mins by liquid scintillation counter method
Method in brief: (§1)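 Competition binding in rat brain tissue membranes against D2, 5-HT1A and 5-HT2A sites; Ki reported as mean ± S.E.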

Mus musculus [5] = assay: Effect on 8-OH-DPAT-induced hypothermia in Swiss albino mouse assessed as change in rectal body temperature at 20 mg/kg, ip pretreated with compound for 45 mins followed by 8-OH-DPAT challenge and measured after 60 min by thermometer (reference value: -0.66 to -0.5 degreeC); assay type: functional, organism-based; conditions: time 105.0 min
[6] = Effect on body temperature in Swiss Albino mouse assessed as rectal body temperature at 10 mg/kg, ip measured after 30 mins by thermometer (reference value: 0.16 to 0.33 degreeC); assay type: organism-based; conditions: in vivo, 0.5 h
[7] = Effect on body temperature in Swiss Albino mouse assessed as rectal body temperature at 20 mg/kg, ip measured after 90 mins by thermometer (reference value: 0.18 to 0.63 degreeC); assay type: ADME, organism-based; conditions: in vivo, 1.5 h
[8] = Effect on body temperature in Swiss Albino mouse assessed as rectal body temperature at 10 mg/kg, ip measured after 90 mins by thermometer (reference value: 0.18 to 0.63 degreeC); assay type: ADME, organism-based; conditions: in vivo, 1.5 h
[9] = Effect on body temperature in Swiss Albino mouse assessed as rectal body temperature at 20 mg/kg, ip measured after 120 mins by thermometer (reference value: 0.15 to 1.11 degreeC); assay type: ADME, organism-based; conditions: in vivo, 2 h
[10] = target: T1, 5-hydroxytryptamine receptor 1A (Rattus norvegicus, UniProt P19327); assay: Displacement of [3H]-8-OH-DPAT from rat cerebral cortex 5HT1A receptor measured after 15 mins by liquid scintillation counter method
T1 sequence (P19327 whole entry): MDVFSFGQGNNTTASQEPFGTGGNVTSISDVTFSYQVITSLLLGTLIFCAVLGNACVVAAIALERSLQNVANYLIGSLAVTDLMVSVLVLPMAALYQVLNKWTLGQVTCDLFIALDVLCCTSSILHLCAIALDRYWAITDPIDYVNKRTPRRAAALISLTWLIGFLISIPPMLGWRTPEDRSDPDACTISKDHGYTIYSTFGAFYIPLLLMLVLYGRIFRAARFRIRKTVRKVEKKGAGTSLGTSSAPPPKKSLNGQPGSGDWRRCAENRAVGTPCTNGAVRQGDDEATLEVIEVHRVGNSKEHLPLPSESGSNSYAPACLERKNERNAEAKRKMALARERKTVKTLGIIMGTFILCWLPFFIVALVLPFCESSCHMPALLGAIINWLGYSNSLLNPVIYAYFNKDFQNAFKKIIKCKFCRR

Mus musculus [11] = assay: Antipsychotic activity Swiss Albino mouse assessed as inhibition of DOI-induced head twitching by measuring number of episodes at 2.5 mg/kg, ip administered 30 mins prior to DOI stimulation (reference value: 19.63 to 19.88); assay type: functional; conditions: 0.5 h
Method in brief: (§2)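 Male Albino Swiss mice (24–28 g) were habituated to sawdust-lined cages 20 min before the first treatment. Compounds were suspended in 1% aqueous Tween 80 and given i.p. 30 min before (±)-DOI, 2.5 mg/kg i.p. in aqueous solution. Head twitches were counted blind over 20 min, n=8 per group, mean ± SEM, one-way ANOVA with Dunnett's test.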

Mus musculus [12] = assay: Effect on 8-OH-DPAT-induced hypothermia in Swiss albino mouse assessed as change in rectal body temperature at 10 mg/kg, ip pretreated with compound for 45 mins followed by 8-OH-DPAT challenge and measured after 60 min by thermometer (reference value: -0.66 to -0.5 degreeC); assay type: functional, organism-based; conditions: time 105.0 min
[13] = Effect on 8-OH-DPAT-induced lower lip retraction in Wistar rat at 20 mg/kg, ip pretreated with compound for 45 mins followed by 8-OH-DPAT challenge and measured after 15 mins (reference value: 2.7 to 2.8); assay type: functional; conditions: time 60 min, 1 h
Mus musculus [14] = assay: Antipsychotic activity Swiss Albino mouse assessed as inhibition of DOI-induced head twitching by measuring number of episodes at 10 mg/kg, ip administered 30 mins prior to DOI stimulation (reference value: 19.63 to 19.88); assay type: functional; conditions: 0.5 h; method in brief: as §2
[15] = Effect on body temperature in Swiss Albino mouse assessed as rectal body temperature at 10 mg/kg, ip measured after 60 mins by thermometer (reference value: 0.33 to 0.61 degreeC); assay type: ADME, organism-based; conditions: in vivo, 1 h
[16] = target: Dopamine D2 receptor and Serotonin 2a receptor (D2 and 5HT2a) (Rattus norvegicus) (UniProt P61169+P14842); assay: Ratio of pKi for displacement of [3H]-ketanserin from rat cerebral cortex 5HT2A receptor measured after 20 mins by liquid scintillation counter method to pKi for displacement of [3H] Spiperone from rat striatum dopamine D2 receptor measured after 30 mins by liquid scintillation counter method
Method in brief: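 Ratio of pKi values, 5-HT2A over D2, computed from competition radioligand binding in rat brain tissue.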

Mus musculus [17] = assay: Effect on 8-OH-DPAT-induced hypothermia in Swiss albino mouse assessed as change in rectal body temperature at 20 mg/kg, ip pretreated with compound for 45 mins followed by 8-OH-DPAT challenge and measured after 45 min by thermometer (reference value: -1.04 to -0.78 degreeC); assay type: functional, organism-based; conditions: time 90.0 min
[18] = Effect on body temperature in Swiss Albino mouse assessed as rectal body temperature at 20 mg/kg, ip measured after 30 mins by thermometer (reference value: 0.16 to 0.33 degreeC); assay type: ADME, organism-based; conditions: in vivo, 0.5 h
[19] = Effect on 8-OH-DPAT-induced lower lip retraction in Wistar rat at 10 mg/kg, ip pretreated with compound for 45 mins followed by 8-OH-DPAT challenge and measured after 15 mins (reference value: 2.7 to 2.8); assay type: functional; conditions: time 60 min, 1 h
Mus musculus [20] = assay: Effect on 8-OH-DPAT-induced hypothermia in Swiss albino mouse assessed as change in rectal body temperature at 20 mg/kg, ip pretreated with compound for 45 mins followed by 8-OH-DPAT challenge and measured after 30 min by thermometer (reference value: -1.36 to -1.12 degreeC); assay type: functional, organism-based; conditions: time 75.0 min
Mus musculus [21] = assay: Effect on 8-OH-DPAT-induced hypothermia in Swiss albino mouse assessed as change in rectal body temperature at 20 mg/kg, ip pretreated with compound for 45 mins followed by 8-OH-DPAT challenge and measured after 15 min by thermometer (reference value: -1.82 to -1.66 degreeC); assay type: functional, organism-based; conditions: time 60.0 min
Mus musculus [22] = assay: Effect on 8-OH-DPAT-induced hypothermia in Swiss albino mouse assessed as change in rectal body temperature at 10 mg/kg, ip pretreated with compound for 45 mins followed by 8-OH-DPAT challenge and measured after 15 min by thermometer (reference value: -1.82 to -1.66 degreeC); assay type: functional, organism-based; conditions: time 60.0 min
Mus musculus [23] = assay: Effect on 8-OH-DPAT-induced hypothermia in Swiss albino mouse assessed as change in rectal body temperature at 10 mg/kg, ip pretreated with compound for 45 mins followed by 8-OH-DPAT challenge and measured after 45 min by thermometer (reference value: -1.04 to -0.78 degreeC); assay type: functional, organism-based; conditions: time 90.0 min
Mus musculus [24] = assay: Effect on 8-OH-DPAT-induced hypothermia in Swiss albino mouse assessed as change in rectal body temperature at 10 mg/kg, ip pretreated with compound for 45 mins followed by 8-OH-DPAT challenge and measured after 30 min by thermometer (reference value: -1.36 to -1.12 degreeC); assay type: functional, organism-based; conditions: time 75.0 min
D(2) dopamine receptor = D(2) dopamine receptor (Rattus norvegicus, UniProt P61169); assay: Displacement of [3H] Spiperone from rat striatum dopamine D2 receptor measured after 30 mins by liquid scintillation counter method; method in brief: as §1
Mus musculus [25] = assay: Antipsychotic activity Swiss Albino mouse assessed as inhibition of DOI-induced head twitching by measuring number of episodes at 5 mg/kg, ip administered 30 mins prior to DOI stimulation (reference value: 19.63 to 19.88); assay type: functional; conditions: 0.5 h; method in brief: as §2

Sequence of D(2) dopamine receptor (P61169 whole entry): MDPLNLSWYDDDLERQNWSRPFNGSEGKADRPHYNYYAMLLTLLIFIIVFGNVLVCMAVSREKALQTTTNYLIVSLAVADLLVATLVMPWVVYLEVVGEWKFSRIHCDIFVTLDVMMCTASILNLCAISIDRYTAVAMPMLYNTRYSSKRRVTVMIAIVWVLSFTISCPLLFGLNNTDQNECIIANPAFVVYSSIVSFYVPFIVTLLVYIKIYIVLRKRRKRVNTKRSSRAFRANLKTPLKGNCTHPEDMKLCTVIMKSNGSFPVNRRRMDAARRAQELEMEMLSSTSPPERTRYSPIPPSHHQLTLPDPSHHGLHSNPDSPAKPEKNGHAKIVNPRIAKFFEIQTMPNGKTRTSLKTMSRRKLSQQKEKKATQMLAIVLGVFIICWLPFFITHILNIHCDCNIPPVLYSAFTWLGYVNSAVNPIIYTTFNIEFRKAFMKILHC
Sequence of 5-hydroxytryptamine receptor 2A (P14842 whole entry): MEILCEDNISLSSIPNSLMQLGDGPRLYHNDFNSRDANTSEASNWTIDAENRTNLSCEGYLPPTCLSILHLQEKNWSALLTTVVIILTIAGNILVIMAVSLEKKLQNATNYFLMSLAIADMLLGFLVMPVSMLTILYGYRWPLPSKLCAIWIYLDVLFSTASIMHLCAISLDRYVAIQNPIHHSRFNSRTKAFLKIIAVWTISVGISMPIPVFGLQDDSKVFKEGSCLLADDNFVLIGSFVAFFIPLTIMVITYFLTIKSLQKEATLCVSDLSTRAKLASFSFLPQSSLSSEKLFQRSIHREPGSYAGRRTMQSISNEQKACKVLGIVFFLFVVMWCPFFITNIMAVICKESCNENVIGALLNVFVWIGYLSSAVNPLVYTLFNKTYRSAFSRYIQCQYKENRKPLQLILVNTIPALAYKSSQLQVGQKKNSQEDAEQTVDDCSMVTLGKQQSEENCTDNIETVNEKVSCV
Sequence of Dopamine D2 receptor and Serotonin 2a receptor (D2 and 5HT2a) (Rattus norvegicus) (P14842 whole entry, looked up): as the sequence (P14842 whole entry) above
Sequence of Dopamine D2 receptor and Serotonin 2a receptor (D2 and 5HT2a) (Rattus norvegicus) (P61169 whole entry, looked up): as the sequence (P61169 whole entry) above

SMILES | half-life at 2.5 µM [1] | deltaT [2] | deltaT [3] | Ki [4] | deltaT (Mus musculus [5]) | deltaT [6] | deltaT [7] | deltaT [8] | deltaT [9] | Ki [10] | Activity (Mus musculus [11]) | deltaT (Mus musculus [12]) | Activity [13] | Activity (Mus musculus [14]) | deltaT [15] | Ratio pKi [16] | deltaT (Mus musculus [17]) | deltaT [18] | Activity [19] | deltaT (Mus musculus [20]) | also measured
COc1ccccc1CN1C2CCC1CC(NC(=O)c1ccc3ccccc3c1)C2 (configuration not stated) | 41.3 min | 0.26 °C | 0.01 °C | 0.919 µM | -0.65 °C | 0.23 °C | 0.16 °C | 0.63 °C | -0.26 °C | 0.0825 µM | 16.25 | -1.08 °C | 2 | 8.25 | 0.44 °C | 0.85 | -0.92 °C | -0.34 °C | 2.5 | -1.37 °C | deltaT (Mus musculus [21]): -1.47 °C; deltaT (Mus musculus [22]): -1.37 °C; deltaT (Mus musculus [23]): -1.45 °C; deltaT (Mus musculus [24]): -1.77 °C; Ki (D(2) dopamine receptor): 0.0769 µM; Activity (Mus musculus [25]): 12.25
O=C(NC1CC2CCC(C1)N2Cc1ccccc1Cl)c1ccc2ccccc2c1 (configuration not stated) | 33 min | 1.34 °C | 0.44 °C | 0.397 µM | -1.53 °C | 0 °C | 0.44 °C | 0.84 °C | 1.39 °C | 0.158 µM | 20 | -0.12 °C | 2 | 10.75 | 0.96 °C | 0.86 | -2.18 °C | -0.36 °C | 2.5 | -2.12 °C | deltaT (Mus musculus [21]): -2 °C; deltaT (Mus musculus [22]): -0.97 °C; deltaT (Mus musculus [23]): -0.62 °C; deltaT (Mus musculus [24]): -1.17 °C; Ki (D(2) dopamine receptor): 0.0348 µM; Activity (Mus musculus [25]): 14.75

Source: ChEMBL document CHEMBL4715748, “Synthesis and biological investigation of new equatorial (β) stereoisomers of 3-aminotropane arylamides with atypical antipsychotic profile” (Bioorg Med Chem, 2016)
